In ChEMBL document CHEMBL1148651, “Potent antitumor 9-anilinoacridines and acridines bearing an alkylating N-mustard residue on the acridine chromophore: synthesis and biological activity” (J Med Chem, 2006):

Key:
HCT-116 = assay: Antiproliferative activity against human HCT116 cell line; format: functional, cell-based
Outline: (§1)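 Growth inhibition after 72 h continuous exposure. Solid tumour lines were read by sulforhodamine B. Six or seven concentrations per compound were tested in duplicate. IC50 came from median-effect (mass-action law) dose-effect analysis.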

MX1 [1] = assay: Antiproliferative activity against human MX1 cell line; format: functional, cell-based; outline: as §1
CCRF-CEM [2] = assay: Antiproliferative activity against human CCRF-CEM cell line; format: functional, cell-based
CCRF-CEM [3] = assay: Antiproliferative activity against human taxol resistant CCRF-CEM cell line; format: functional, cell-based
Outline: (§2)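 Leukemic CCRF-CEM parent and resistant sublines were exposed for 72 h, then given phenazine methosulfate-XTT at 37 °C for 6 h. Absorbance was read at 450 and 630 nm. Six or seven concentrations were tested in duplicate, and IC50 came from median-effect plot analysis. Resistance fold is relative to the parent CCRF-CEM IC50.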

CCRF-CEM [4] = assay: Antiproliferative activity against human vinblastine resistant CCRF-CEM cell line; format: functional, cell-based; outline: as §2
A549 = assay: Antiproliferative activity against human A549 cell line; format: functional, cell-based; outline: as §1
MX1 [5] = assay: Antitumor activity against human MX1 cell line xenografted in nude mouse at 4 mg/kg, iv after 19 days; format: functional
Outline: (§3)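 Nude mice were implanted subcutaneously with MX-1 tumour tissue (50 µg) on day 0. Doses were given iv via the tail vein every 2 or 3 days (Q2D or Q3D schedules) in 20 µL DMSO plus 180 µL saline. Tumour volume was measured by caliper (length × width × height). Result is T/C (%) on the stated day.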

Mus musculus [6] = assay: Toxicity against nude mouse xenografted with human MX1 cell line assessed as weight loss at 4 mg/kg, iv after 17 days; format: functional
Outline: (§4)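 MX-1 xenograft nude mice were implanted with 50 µg tissue subcutaneously on day 0. They were treated iv by tail vein every 2 or 3 days in 20 µL DMSO plus 180 µL saline. Toxicity is the maximum body weight loss (%) relative to initial pretreatment body weight, on the day indicated.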

Mus musculus [7] = assay: Toxicity against nude mouse xenografted with human MX1 cell line assessed as weight loss at 2 mg/kg, iv after 12 days; format: functional; outline: as §4
MX1 [8] = assay: Antitumor activity against human MX1 cell line xenografted in nude mouse at 2 mg/kg, iv after 14 days; format: functional; outline: as §3
Mus musculus [9] = assay: Toxicity against nude mouse xenografted with human MX1 cell line assessed as weight loss at 10 mg/kg, iv after 19 days; format: functional
MX1 [10] = assay: Antitumor activity against human MX1 cell line xenografted in nude mouse at 10 mg/kg, iv after 15 days; format: functional; outline: as §3
Mus musculus [11] = assay: Toxicity against nude mouse xenografted with human MX1 cell line assessed as weight loss at 10 mg/kg, iv after 13 days; format: functional; outline: as §4
Mus musculus [12] = assay: Toxicity against nude mouse xenografted with human MX1 cell line assessed as weight loss at 10 mg/kg, iv after 17 days; format: functional
Mus musculus [13] = assay: Toxicity against nude mouse xenografted with human MX1 cell line assessed as weight loss at 2 mg/kg, iv after 14 days; format: functional; outline: as §4
MX1 [14] = assay: Antitumor activity against human MX1 cell line xenografted in nude mouse at 1.5 mg/kg, iv after 14 days; format: functional; outline: as §3
Mus musculus [15] = assay: Toxicity against nude mouse xenografted with human MX1 cell line assessed as weight loss at 1.5 mg/kg, iv after 14 days; format: functional; outline: as §4

`COc1ccc(Nc2c3ccccc3nc3c(OCCCCN(CCCl)CCCl)cccc23)cc1N` was tested, and the IC50 (HCT-116) was 8.3 nM, the IC50 (MX1 [1]) was 5.6 nM and the IC50 (CCRF-CEM [2]) was 5.9 nM. The IC50 (CCRF-CEM [3]) was 89.9 nM, the IC50 (CCRF-CEM [4]) was 86.5 nM and the IC50 (A549) was 19 nM.

In the case of `ClCCN(CCCl)CCCOc1cccc2cc3ccccc3nc12`, the IC50 (HCT-116) is reported as 135 nM, the IC50 (MX1 [1]) is reported as 82.7 nM and the IC50 (CCRF-CEM [2]) is reported as 35.3 nM. It also gave an IC50 (CCRF-CEM [3]) of 150 nM, an IC50 (CCRF-CEM [4]) of 253 nM and an IC50 (A549) of 166 nM.

For `Nc1cc(CO)cc(Nc2c3ccccc3nc3ccccc23)c1`, the IC50 (A549) was 47 nM.

Work on `Nc1cc(CO)cc(Nc2c3ccccc3nc3c(OCCCCN(CCCl)CCCl)cccc23)c1` yielded an IC50 (HCT-116) of 9.5 nM, an IC50 (MX1 [1]) of 2.4 nM and an IC50 (CCRF-CEM [2]) of 4.2 nM. It also gave an IC50 (CCRF-CEM [3]) of 40.5 nM, an IC50 (CCRF-CEM [4]) of 111 nM and an IC50 (A549) of 5.3 nM.

`Cc1cc(N)cc(Nc2c3ccccc3nc3c(OCCN(CCCl)CCCl)cccc23)c1` was tested, and the IC50 (HCT-116) was 23.2 nM, the IC50 (MX1 [1]) was 21.9 nM and the IC50 (CCRF-CEM [2]) was 4.1 nM. It also gave an Activity (MX1 [5]) of 79%, an IC50 (CCRF-CEM [3]) of 21.7 nM and an Activity (Mus musculus [6]) of 15%. It also gave an IC50 (CCRF-CEM [4]) of 18.8 nM and an IC50 (A549) of 44.9 nM.

Work on `COc1ccc(Nc2c3ccccc3nc3c(OCCN(CCCl)CCCl)cccc23)cc1N` yielded an IC50 (HCT-116) of 48.2 nM, an IC50 (MX1 [1]) of 24.1 nM and an IC50 (CCRF-CEM [2]) of 12.3 nM. For the same molecule, the IC50 (CCRF-CEM [3]) was 57.5 nM, the IC50 (CCRF-CEM [4]) was 60.1 nM and the IC50 (A549) was 118 nM.

Work on `CC(=O)O[C@H]1C(=O)[C@@]2(C)[C@H]([C@H](OC(=O)c3ccccc3)[C@]3(O)C[C@H](OC(=O)[C@H](O)[C@@H](NC(=O)c4ccccc4)c4ccccc4)C(C)=C1C3(C)C)[C@]1(OC(C)=O)CO[C@@H]1C[C@@H]2O` [PACLITAXEL] yielded an IC50 (MX1 [1]) of 22.5 nM, an IC50 (CCRF-CEM [2]) of 1.1 nM and an IC50 (CCRF-CEM [3]) of 484 nM. It also gave an IC50 (CCRF-CEM [4]) of 1730 nM and an IC50 (A549) of 2.1 nM.

`ClCCN(CCCl)CCOc1cccc2cc3ccccc3nc12` gave an IC50 (HCT-116) of 94.9 nM, an IC50 (MX1 [1]) of 70.8 nM and an IC50 (CCRF-CEM [2]) of 37.6 nM. It also gave an IC50 (CCRF-CEM [3]) of 117 nM, an IC50 (CCRF-CEM [4]) of 163 nM and an IC50 (A549) of 137 nM.

Work on `Cc1ccc(N)cc1Nc1c2ccccc2nc2c(OCCN(CCCl)CCCl)cccc12` yielded an IC50 (HCT-116) of 9 nM, an IC50 (MX1 [1]) of 7.1 nM and an IC50 (CCRF-CEM [2]) of 8 nM. It also gave an IC50 (CCRF-CEM [3]) of 46.5 nM, an IC50 (CCRF-CEM [4]) of 31.2 nM and an IC50 (A549) of 31.6 nM.

`Cc1ccc(N)cc1Nc1c2ccccc2nc2c(OCCCCN(CCCl)CCCl)cccc12` showed an IC50 (HCT-116) of 13.6 nM, an IC50 (MX1 [1]) of 9.2 nM and an Activity (Mus musculus [7]) of 21%. For the same molecule, the IC50 (CCRF-CEM [2]) was 4.3 nM, the Activity (MX1 [8]) was 20% and the IC50 (CCRF-CEM [3]) was 57.8 nM. It also gave an IC50 (CCRF-CEM [4]) of 42.3 nM and an IC50 (A549) of 15.4 nM.

Work on `COc1cc(N)cc(Nc2c3ccccc3nc3c(OCCN(CCCl)CCCl)cccc23)c1` yielded an Activity (Mus musculus [9]) of 10%, an IC50 (HCT-116) of 53.8 nM and an IC50 (MX1 [1]) of 28.1 nM. It also gave an Activity (MX1 [10]) of 96%, an Activity (Mus musculus [11]) of 15% and an IC50 (CCRF-CEM [2]) of 11.9 nM. The IC50 (CCRF-CEM [3]) was 49.8 nM, the IC50 (CCRF-CEM [4]) was 46.9 nM and the Activity (Mus musculus [12]) was 10%. It also gave an IC50 (A549) of 90.2 nM.

For `CC[C@]1(O)C[C@@H]2CN(CCc3c([nH]c4ccccc34)[C@@](C(=O)OC)(c3cc4c(cc3OC)N(C)[C@H]3[C@@](O)(C(=O)OC)[C@H](OC(C)=O)[C@]5(CC)C=CCN6CC[C@]43[C@@H]65)C2)C1` [VINBLASTINE], the IC50 (HCT-116) was 0.7 nM, the IC50 (MX1 [1]) was 2 nM and the IC50 (CCRF-CEM [2]) was 0.4 nM. The IC50 (CCRF-CEM [3]) was 28.7 nM, the IC50 (CCRF-CEM [4]) was 207 nM and the IC50 (A549) was 1.1 nM.

In the case of `Nc1cc(CO)cc(Nc2c3ccccc3nc3c(OCCN(CCCl)CCCl)cccc23)c1`, the IC50 (HCT-116) is reported as 7.7 nM, the IC50 (MX1 [1]) is reported as 6.6 nM and the IC50 (CCRF-CEM [2]) is reported as 6.7 nM. It also gave an IC50 (CCRF-CEM [3]) of 63.3 nM, an IC50 (CCRF-CEM [4]) of 126 nM and an IC50 (A549) of 32.4 nM.

`CCOC(=O)Nc1cc(CO)cc(Nc2c3ccccc3nc3c(OCCN(CCCl)CCCl)cccc23)c1` gave an IC50 (HCT-116) of 59.5 nM, an IC50 (MX1 [1]) of 55.5 nM and an IC50 (CCRF-CEM [2]) of 25.7 nM. For the same molecule, the IC50 (CCRF-CEM [3]) was 126 nM, the IC50 (CCRF-CEM [4]) was 231 nM and the IC50 (A549) was 94 nM.

`ClCCN(CCCl)CCCCOc1cccc2cc3ccccc3nc12` was tested, and the IC50 (HCT-116) was 118 nM, the IC50 (MX1 [1]) was 82 nM and the IC50 (CCRF-CEM [2]) was 51.2 nM. It also gave an IC50 (CCRF-CEM [3]) of 393 nM, an IC50 (CCRF-CEM [4]) of 308 nM and an IC50 (A549) of 226 nM.

In the case of `COc1cc(N)cc(Nc2c3ccccc3nc3c(OCCCCN(CCCl)CCCl)cccc23)c1`, the IC50 (HCT-116) is reported as 13.8 nM, the IC50 (MX1 [1]) is reported as 5.6 nM and the IC50 (CCRF-CEM [2]) is reported as 4.2 nM. For the same molecule, the Activity (MX1 [8]) was 77%, the IC50 (CCRF-CEM [3]) was 43.9 nM and the IC50 (CCRF-CEM [4]) was 51.3 nM. It also gave an Activity (Mus musculus [13]) of 8% and an IC50 (A549) of 19 nM.

`Cc1cc(N)cc(Nc2c3ccccc3nc3c(OCCCCN(CCCl)CCCl)cccc23)c1` was tested, and the IC50 (HCT-116) was 9.1 nM, the IC50 (MX1 [1]) was 10 nM and the IC50 (CCRF-CEM [2]) was 3.7 nM. For the same molecule, the IC50 (CCRF-CEM [3]) was 61.1 nM, the Activity (MX1 [14]) was 6% and the IC50 (CCRF-CEM [4]) was 54.5 nM. It also gave an Activity (Mus musculus [15]) of 8% and an IC50 (A549) of 8.9 nM.

Molecule `OCc1cc(O)cc(Nc2c3ccccc3nc3c(OCCN(CCCl)CCCl)cccc23)c1` has an IC50 (HCT-116) of 125 nM, an IC50 (MX1 [1]) of 58 nM and an IC50 (CCRF-CEM [2]) of 6.9 nM. It also gave an IC50 (CCRF-CEM [3]) of 139 nM, an IC50 (CCRF-CEM [4]) of 152 nM and an IC50 (A549) of 108 nM.

`OCc1cc(O)cc(Nc2c3ccccc3nc3c(OCCCCN(CCCl)CCCl)cccc23)c1` was tested, and the IC50 (HCT-116) was 9.1 nM, the IC50 (MX1 [1]) was 7.2 nM and the IC50 (CCRF-CEM [2]) was 5.9 nM. The IC50 (CCRF-CEM [3]) was 117 nM, the IC50 (CCRF-CEM [4]) was 338 nM and the IC50 (A549) was 25.1 nM.
